Test results reported in article PMC2752828 (Organic & biomolecular chemistry, 2008).

Target: T1, Cdc25B catalytic domain (Homo sapiens, UniProt P30305)
T1 sequence (P30305 374-551 limits assumed): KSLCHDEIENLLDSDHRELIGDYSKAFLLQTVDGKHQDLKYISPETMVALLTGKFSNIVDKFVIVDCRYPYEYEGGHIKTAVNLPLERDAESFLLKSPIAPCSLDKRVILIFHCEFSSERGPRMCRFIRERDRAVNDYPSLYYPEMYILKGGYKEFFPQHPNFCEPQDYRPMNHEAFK
Test: OMFP fluorescence phosphatase assay, 10-point curve
Format: biochemical
Summary of the method: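 Recombinant human Cdc25B catalytic domain incubated with test compound and O-methylfluorescein phosphate substrate for 60 min; fluorescence change read at 485 nm excitation/525 nm emission. Percent inhibition taken relative to maximum and minimum controls. IC50 fitted to four-parameter logistic model over 10 concentrations, 25 μM to 0.2 μM; two independent experiments in triplicate.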

| SMILES | IC50 [nM] |
| --- | --- |
| O=C1C(Cl)=C(NCCN2CCOCC2)C(=O)c2c(Cl)ccnc21 [WDP1079, 4,7-Dichloro-6-(2-morpholin-4-yl-ethylamino)quinoline-5,8-dione] | 1100 ± 100 |
| COc1ccnc2c1C(=O)C(NCCN1CCOCC1)=C(F)C2=O [WDP1149, 7-Fluoro-4-methoxy-6-(2-morpholin-4-yl-ethylamino)quinoline-5,8-dione] | 5300 ± 600 |
| O=C1C(Cl)=C(NCCN2CCOCC2)C(=O)c2nccnc21 [WDP1263, 6-Chloro-7-(2-morpholin-4-yl-ethylamino)quinoxaline-5,8-dione] | 500 ± 100 |
